Assay results taken from ChEMBL document CHEMBL1143077, “Synthesis of 2-[3-(7-Chloro-quinolin-4-ylamino)-alkyl]-1-(substituted phenyl)-2,3,4,9-tetrahydro-1H-beta-carbolines as a new class of antimalarial agents” (2008).
Converted amounts (≈) assume the structure as drawn.

Tested on: Plasmodium falciparum
Assay: Antimalarial activity against chloroquine-sensitive Plasmodium falciparum NF54 after 36-40 hrs
Assay type: functional
In short: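 Rieckmann microassay: NF-54 kept in RPMI-1640 with 25 mM HEPES, 1% D-glucose, 0.23% sodium bicarbonate, 10% heat-inactivated human serum. Ring stage obtained by 5% D-sorbitol synchronization; ~1% parasitemia, 3% haematocrit. Compound 0.25–50 µg/ml, duplicate wells, 37 °C in candle jar. Giemsa smears scored microscopically; MIC taken as lowest concentration blocking full maturation to schizonts.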

SMILES | MIC [µM]
COC(=O)[C@@H]1Cc2c([nH]c3ccccc23)[C@@H](c2ccc(C(C)C)cc2)N1CCCNc1ccnc2cc(Cl)ccc12 | 0.05 (≈ 0.0284 µg/mL)
COC(=O)[C@H]1Cc2c([nH]c3ccccc23)[C@H](c2ccc(C(C)C)cc2)N1CCNc1ccnc2cc(Cl)ccc12 | 18.1 (≈ 10 µg/mL)
COC(=O)[C@H]1Cc2c([nH]c3ccccc23)[C@H](c2ccc(C)cc2)N1CCNc1ccnc2cc(Cl)ccc12 | 19.1 (≈ 10 µg/mL)
CCc1ccc([C@@H]2c3[nH]c4ccccc4c3C[C@H](C(=O)OC)N2CCCNc2ccnc3cc(Cl)ccc23)cc1 | 0.11 (≈ 0.0608 µg/mL)
COC(=O)[C@@H]1Cc2c([nH]c3ccccc23)[C@H](c2ccc(OC)cc2)N1CCCNc1ccnc2cc(Cl)ccc12 | 3.61 (≈ 2 µg/mL)
COC(=O)[C@H]1Cc2c([nH]c3ccccc23)[C@@H](c2ccc(OC)cc2)N1CCCNc1ccnc2cc(Cl)ccc12 | 3.61 (≈ 2 µg/mL)
COC(=O)[C@@H]1Cc2c([nH]c3ccccc23)[C@H](c2cc(OC)c(OC)c(OC)c2)N1CCCNc1ccnc2cc(Cl)ccc12 | 16.3 (≈ 10 µg/mL)
COC(=O)[C@@H]1Cc2c([nH]c3ccccc23)[C@H](c2ccc(SC)cc2)N1CCCNc1ccnc2cc(Cl)ccc12 | 17.5 (≈ 10 µg/mL)
COC(=O)[C@@H]1Cc2c([nH]c3ccccc23)[C@H](c2ccc(C(C)C)cc2)N1CCNc1ccnc2cc(Cl)ccc12 | 18.1 (≈ 10 µg/mL)
COC(=O)[C@H]1Cc2c([nH]c3ccccc23)[C@@H](c2ccc(C(C)C)cc2)N1CCNc1ccnc2cc(Cl)ccc12 | 18.1 (≈ 10 µg/mL)
COC(=O)[C@@H]1Cc2c([nH]c3ccccc23)[C@@H](c2ccc(C(C)C)cc2)N1CCNc1ccnc2cc(Cl)ccc12 | 18.1 (≈ 10 µg/mL)
COC(=O)[C@H]1Cc2c([nH]c3ccccc23)[C@H](c2ccc(OC)cc2)N1CCCNc1ccnc2cc(Cl)ccc12 | 18.1 (≈ 10 µg/mL)
COC(=O)[C@@H]1Cc2c([nH]c3ccccc23)[C@@H](c2ccc(OC)cc2)N1CCCNc1ccnc2cc(Cl)ccc12 | 3.61 (≈ 2 µg/mL)
COC(=O)[C@H]1Cc2c([nH]c3ccccc23)[C@H](c2cc(OC)c(OC)c(OC)c2)N1CCCNc1ccnc2cc(Cl)ccc12 | 16.3 (≈ 10 µg/mL)
CCN(CC)CCCC(C)Nc1ccnc2cc(Cl)ccc12 (centres undefined) [CHLOROQUINE] | 0.391 (≈ 0.125 µg/mL)
COC(=O)[C@H]1Cc2c([nH]c3ccccc23)[C@H](c2ccc(SC)cc2)N1CCCNc1ccnc2cc(Cl)ccc12 | 17.5 (≈ 10 µg/mL)

Results, then the compound that gave them:

MIC [µM] | SMILES
0.46 (≈ 0.248 µg/mL) | COC(=O)[C@H]1Cc2c([nH]c3ccccc23)[C@H](c2ccc(C)cc2)N1CCCNc1ccnc2cc(Cl)ccc12
16.6 (≈ 10 µg/mL) | COC(=O)[C@H]1Cc2c([nH]c3ccccc23)[C@H](c2ccc(Br)cc2)N1CCCNc1ccnc2cc(Cl)ccc12
0.06 (≈ 0.0323 µg/mL) | COC(=O)[C@@H]1Cc2c([nH]c3ccccc23)[C@@H](c2ccc(C)cc2)N1CCCNc1ccnc2cc(Cl)ccc12
0.22 (≈ 0.125 µg/mL) | COC(=O)[C@@H]1Cc2c([nH]c3ccccc23)[C@H](c2ccc(C(C)C)cc2)N1CCCNc1ccnc2cc(Cl)ccc12
0.22 (≈ 0.125 µg/mL) | COC(=O)[C@H]1Cc2c([nH]c3ccccc23)[C@@H](c2ccc(C(C)C)cc2)N1CCCNc1ccnc2cc(Cl)ccc12
3.58 (≈ 2 µg/mL) | COC(=O)[C@@H]1Cc2c([nH]c3ccccc23)[C@H](c2ccc(Cl)cc2)N1CCCNc1ccnc2cc(Cl)ccc12
0.22 (≈ 0.125 µg/mL) | COC(=O)[C@H]1Cc2c([nH]c3ccccc23)[C@H](c2ccc(C(C)C)cc2)N1CCCNc1ccnc2cc(Cl)ccc12
1.79 (≈ 1 µg/mL) | COC(=O)[C@H]1Cc2c([nH]c3ccccc23)[C@H](c2ccc(Cl)cc2)N1CCCNc1ccnc2cc(Cl)ccc12
